Experimental data reported in ChEMBL document CHEMBL1152677, “Combretastatin-like chalcones as inhibitors of microtubule polymerisation. Part 2: Structure-based discovery of alpha-aryl chalcones” (Bioorg Med Chem, 2009).

What was measured:
[1] = test system: K562; assay: Antiproliferative activity against human K562 cells after 5 days by MTT assay; assay type: functional, cell-based; conditions: K562, 120 h
In short: (§1)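 Cells at about 2000 cells/mL (set by doubling time) in RPMI with 10% v/v FCS; compound from DMSO stock, seven twofold serial dilutions plus drug-free control, triplicate wells, 37 °C 5% CO2 for 5 days. MTT (3 mg/mL in PBS) added for 3 h, formazan dissolved in DMSO, OD read at 540 and 690 nm; IC50 derived graphically as percentage of control growth.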

[2] = Inhibition of tubulin assembly by spectrophotometry
In short: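 Tubulin (10–15 μM stock) in 0.1 M Mes, 1 mM EGTA, 0.5 mM MgCl2, pH 6.6, with GTP, compound in DMSO, assembled on cold at 0 °C then moved to 37 °C. Absorbance at 350 nm followed for 30 min against drug/GTP buffer blanks; change in optical density relative to untreated control gives IC50 for assembly inhibition.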

[3] = test system: L1210; assay: Antiproliferative activity against mouse L1210 cells after 5 days by MTT assay; assay type: functional, cell-based; conditions: L1210, 120 h; in short: as §1
[4] = test system: P388; assay: Antiproliferative activity against mouse P388 cells after 5 days by MTT assay; assay type: functional, cell-based; conditions: P388, 120 h; in short: as §1
[5] = test system: K562; assay: Cell cycle arrest in human K562 cells assessed as accumulation at G0/G1 phase at 10 uL after overnight incubation by propidium iodide staining-based flow cytometry; assay type: functional
In short: (§2)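 Fixed in cold 1:1 acetone:ethanol, washed in PBS, RNAse treated (37 °C, 15 min), stained with propidium iodide 50 µg/mL; DNA content read by flow cytometry, argon laser excitation 488 nm; percentage of cells per phase versus untreated control.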

[6] = test system: K562; assay: Cell cycle arrest in human K562 cells assessed as accumulation at G2/M phase at 10 uL after overnight incubation by propidium iodide staining-based flow cytometry; assay type: functional; in short: as §2
[7] = test system: A2780; assay: Antiproliferative activity against human A2780 cells after 5 days by MTT assay; assay type: functional, cell-based; conditions: A2780, 120 h; in short: as §1
[8] = test system: K562; assay: Cytotoxicity against human K562 cells; assay type: functional, cell-based
In short: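 K562 cells in RPMI with 10% v/v FCS, at about 2000 cells/mL. Drug in DMSO was serially diluted twofold to give seven concentrations, plus a drug-free control. Cells were plated in triplicate and incubated 5 days at 37 °C, 5% CO2. MTT (3 mg/mL stock) was added for 3 h, formazan dissolved in DMSO, and OD read at 540 and 690 nm. IC50 was found graphically as percent of control growth.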

[9] = test system: K562; assay: Cell cycle arrest in human K562 cells assessed as accumulation at S phase at 10 uL after overnight incubation by propidium iodide staining-based flow cytometry; assay type: functional; in short: as §2
[10] = test system: A549; assay: Antiproliferative activity against human A549 cells after 5 days by MTT assay; assay type: functional, cell-based; conditions: A549, 120 h; in short: as §1
[11] = Displacement of [3H]colchicine from tubulin
[12] = Inhibition of tubulin assembly by turbidimetry assay

COc1ccc(C=C(C(=O)c2cc(OC)c(OC)c(OC)c2)c2ccc(C)cc2)cc1[N+](=O)[O-]
IC50 [1]: 2430 nM

COc1ccc(C=C(C(=O)c2cc(OC)c(OC)c(OC)c2)c2ccc(C)cc2)cc1
IC50 [1]: 760 nM

COc1ccc(C(=Cc2ccc(OC)c(F)c2)C(=O)c2cc(OC)c(OC)c(OC)c2)cc1
IC50 [2]: 4200 nM
IC50 [1]: 450 nM

COc1ccc(/C=C(/C(=O)c2cc(OC)c(OC)c(OC)c2)c2ccccc2)cc1
IC50 [1]: 20 nM

COc1ccc(C=C(C(=O)c2cc(OC)c(OC)c(OC)c2)c2ccccc2)cc1[N+](=O)[O-]
IC50 [1]: > 10000 nM

COc1ccc(C(=Cc2ccccc2)C(=O)c2cc(OC)c(OC)c(OC)c2)cc1
IC50 [1]: 4920 nM

COc1ccc(C(=Cc2ccc(OC)c([N+](=O)[O-])c2)C(=O)c2cc(OC)c(OC)c(OC)c2)cc1
IC50 [1]: 2660 nM

COc1ccc(/C=C\c2cc(OC)c(OC)c(OC)c2)cc1O [COMBRETASTATIN A4]
IC50 [2]: 3700 nM
IC50 [3]: 2.3 nM
IC50 [4]: 3.1 nM
Activity [5]: 14%
Activity [6]: 62.7%
IC50 [7]: 1.9 nM
IC50 [8]: 1.4 nM
Activity [9]: 23.3%
IC50 [10]: 7.8 nM
Activity [11]: 92%
IC50 [1]: 3.2 nM

COc1ccc(C=C(C(=O)c2cc(OC)c(OC)c(OC)c2)c2ccc(OC)cc2)cc1
IC50 [1]: 500 nM

COc1ccc(/C=C(/C(=O)c2cc(OC)c(OC)c(OC)c2)c2ccccc2O)cc1F
IC50 [2]: 7200 nM
IC50 [3]: 60 nM
IC50 [4]: 530 nM
Activity [5]: 10.6%
Activity [6]: 45.7%
IC50 [7]: 40 nM
Activity [9]: 43.6%
IC50 [10]: 140 nM
IC50 [1]: 60 nM

COc1ccc(/C=C(/C(=O)c2cc(OC)c(OC)c(OC)c2)c2ccc(N(C)C)cc2)cc1
IC50 [1]: 150 nM

COc1ccc(/C=C(/C(=O)c2cc(OC)c(OC)c(OC)c2)c2ccc(OC)cc2)cc1
IC50 [1]: 40 nM

COc1ccc(/C=C(/C(=O)c2cc(OC)c(OC)c(OC)c2)c2ccccc2O)cc1O[Si](C)(C)C(C)(C)C
IC50 [2]: > 10000 nM
IC50 [1]: 380 nM

COc1ccc(C=C(C(=O)c2cc(OC)c(OC)c(OC)c2)c2ccc(C)cc2)cc1F
IC50 [2]: 4400 nM
IC50 [1]: 570 nM

COc1ccc(/C=C(/C(=O)c2cc(OC)c(OC)c(OC)c2)c2ccccc2O)cc1O
IC50 [2]: 5500 nM
IC50 [3]: 36 nM
IC50 [4]: 28 nM
Activity [5]: 6.5%
Activity [6]: 75.4%
IC50 [7]: 34 nM
Activity [9]: 18.1%
IC50 [10]: 50 nM
IC50 [1]: 49 nM

COc1cc2c(c(OC)c1OC)-c1ccc(OC)c(=O)cc1[C@@H](NC(C)=O)CC2 [COLCHICINE]
IC50 [12]: 2600 nM

COc1ccc(C=C(C(=O)c2cc(OC)c(OC)c(OC)c2)c2ccccc2)cc1F
IC50 [1]: 790 nM

COc1cc(C(=O)C(=Cc2ccccc2)c2ccc(C)cc2)cc(OC)c1OC
IC50 [1]: 2970 nM

COc1ccc(C(=Cc2ccc(OC)c(O)c2)C(=O)c2cc(OC)c(OC)c(OC)c2)cc1
IC50 [2]: 2100 nM
IC50 [3]: 160 nM
IC50 [4]: 20 nM
Activity [5]: 10.8%
Activity [6]: 54.6%
IC50 [7]: 10 nM
Activity [9]: 34.6%
IC50 [10]: 680 nM
IC50 [1]: 12 nM

COc1ccc(/C=C(/C(=O)c2cc(OC)c(OC)c(OC)c2)c2ccc(OC)cc2OC)cc1
IC50 [1]: 90 nM

COc1ccc(/C=C(\C)C(=O)c2cc(OC)c(OC)c(OC)c2)cc1O
IC50 [2]: 3300 nM
IC50 [3]: 11 nM
IC50 [12]: 460 nM
IC50 [4]: 26 nM
Activity [5]: 10.7%
Activity [6]: 56.4%
IC50 [7]: 1.8 nM
Activity [9]: 32.8%
IC50 [10]: 10 nM
IC50 [1]: 4.4 nM

COc1ccc(C=C(C(=O)c2cc(OC)c(OC)c(OC)c2)c2ccc(C)cc2)cc1O
IC50 [2]: 2600 nM
IC50 [1]: 32 nM

COc1ccc(/C=C(/C(=O)c2cc(OC)c(OC)c(OC)c2)c2ccccc2O)cc1
IC50 [2]: > 10000 nM
IC50 [1]: 370 nM

COc1cc(C(=O)C(=Cc2ccccc2)c2ccccc2)cc(OC)c1OC
IC50 [1]: 6300 nM
